The text below walks through data of ChEMBL document CHEMBL1143672, “Synthesis and pharmacology of site-specific cocaine abuse treatment agents: restricted rotation analogues of methylphenidate” (J Med Chem, 2007).

As usually defined, the inhibition is how much of the control response was suppressed. Usually pKi stands for −log10 of the Ki, conventionally taken in molar units. The term pIC50 denotes −log10 of the IC50, conventionally taken in molar units. Read a low pIC50 as a large IC50.

Assay [1] addresses Sodium-dependent serotonin transporter (Rattus norvegicus) (UniProt P31652). The assay is described as follows: Displacement of [3H]citalopram from 5HTT in Sprague-Dawley rat cerebrum at 10 uM.
Assay [2] has as its target T1, Sodium-dependent dopamine transporter (Rattus norvegicus, UniProt P23977). The assay is described as follows: Displacement of [3H]WIN-35428 from DAT in Sprague-Dawley rat striatum.
Assay [3] concerns the target Monoamine transporters; serotonin & dopamine (Rattus norvegicus) (UniProt P31652+P23977). The assay is described as follows: Selectivity for rat DAT over rat 5HTT. The class given is protein assay.
Assay [4] concerns the target T1, Sodium-dependent dopamine transporter. The assay is described as follows: Inhibition of [3H]DA uptake at DAT in Sprague-Dawley rat striatum. Summed up: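 Uptake of [3H]dopamine into the S1 fraction of rat striatal homogenate; IC50 from curves fit by nonlinear regression.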
The target of assay [5] is Monoamine transporters; Norepininephrine & dopamine (Rattus norvegicus) (UniProt P23977+Q9WTR4). The assay is described as follows: Selectivity for rat DAT over rat NET. It counts as protein assay.
Assay [6] has as its target Norepinephrine transporter (Rattus norvegicus) (UniProt Q9WTR4). Put plainly: Displacement of [3H]nisoxetine from NET in Sprague-Dawley rat cortical tissue at 5 uM. (Loss of bound radioactivity is the signal in a displacement assay; it reports binding, not function.)
For assay [7], the target named is Sodium-dependent serotonin transporter (Rattus norvegicus, UniProt P31652). Put plainly: Displacement of [3H]citalopram from 5HTT in Sprague-Dawley rat cerebrum. A digest of the protocol: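 Rat cortical P2 fraction in 25 mM sodium phosphate, pH 7.7 at 0 °C; 2 nM [3H]citalopram, 3 h at 0 °C; filtration. Nonspecific binding with 1 µM clomipramine. Compounds in water, dilute DMSO or methanol (≤0.3% solvent). Data corrected for filter binding; IC50 by nonlinear regression, Ki by Cheng-Prusoff.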

Assay [8] deals with Norepinephrine transporter (Rattus norvegicus, UniProt Q9WTR4). Put plainly: Displacement of [3H]nisoxetine from NET in Sprague-Dawley rat cortical tissue.
The target in assay [9] is Monoamine transporters; Norepinephrine & serotonin (Rattus norvegicus) (UniProt P31652+Q9WTR4). Put plainly: Selectivity for rat NET over rat 5HTT. The class given is protein assay.

pIC50, pKi: −log10 of the molar value. Where a name gives a salt, the structure may show the parent alone.

Norepinephrine transporter (Rattus norvegicus), sequence (Q9WTR4 as listed by the source): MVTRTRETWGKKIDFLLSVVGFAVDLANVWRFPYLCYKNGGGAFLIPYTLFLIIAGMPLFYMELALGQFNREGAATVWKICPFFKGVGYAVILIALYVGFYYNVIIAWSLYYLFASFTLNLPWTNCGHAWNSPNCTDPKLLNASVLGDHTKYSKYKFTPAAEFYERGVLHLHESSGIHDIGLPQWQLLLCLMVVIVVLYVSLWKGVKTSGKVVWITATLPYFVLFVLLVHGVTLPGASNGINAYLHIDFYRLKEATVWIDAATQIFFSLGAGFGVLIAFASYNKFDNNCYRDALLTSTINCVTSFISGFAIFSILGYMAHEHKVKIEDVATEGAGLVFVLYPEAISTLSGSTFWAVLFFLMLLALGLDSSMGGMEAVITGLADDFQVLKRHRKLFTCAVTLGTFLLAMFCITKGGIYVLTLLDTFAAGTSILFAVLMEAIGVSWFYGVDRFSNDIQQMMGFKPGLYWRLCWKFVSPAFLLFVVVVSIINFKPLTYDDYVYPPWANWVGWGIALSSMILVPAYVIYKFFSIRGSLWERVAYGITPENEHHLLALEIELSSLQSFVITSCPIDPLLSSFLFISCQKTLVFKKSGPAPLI
Norepinephrine transporter, sequence (Q9WTR4 whole entry): as the sequence (Q9WTR4 as listed by the source) above
Sodium-dependent serotonin transporter (Rattus norvegicus), sequence (P31652 whole entry): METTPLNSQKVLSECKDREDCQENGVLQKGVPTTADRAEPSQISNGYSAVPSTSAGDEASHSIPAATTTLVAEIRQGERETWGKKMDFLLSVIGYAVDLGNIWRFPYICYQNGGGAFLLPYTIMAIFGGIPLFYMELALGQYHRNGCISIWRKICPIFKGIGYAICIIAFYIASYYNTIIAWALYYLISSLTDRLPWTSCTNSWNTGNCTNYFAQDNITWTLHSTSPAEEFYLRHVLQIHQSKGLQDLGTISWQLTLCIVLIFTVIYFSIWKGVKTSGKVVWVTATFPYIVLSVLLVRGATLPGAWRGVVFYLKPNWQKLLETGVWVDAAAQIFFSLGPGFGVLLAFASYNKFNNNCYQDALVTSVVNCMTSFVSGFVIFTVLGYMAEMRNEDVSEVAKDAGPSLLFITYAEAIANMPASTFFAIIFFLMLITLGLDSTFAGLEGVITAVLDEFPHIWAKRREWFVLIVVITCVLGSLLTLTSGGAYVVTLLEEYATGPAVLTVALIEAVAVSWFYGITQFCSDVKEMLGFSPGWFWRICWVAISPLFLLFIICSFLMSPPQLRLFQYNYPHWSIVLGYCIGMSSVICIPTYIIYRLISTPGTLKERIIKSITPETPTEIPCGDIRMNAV
Sodium-dependent serotonin transporter, sequence (P31652 whole entry): as above
Monoamine transporters; serotonin & dopamine (Rattus norvegicus), sequence (P23977 whole entry, looked up): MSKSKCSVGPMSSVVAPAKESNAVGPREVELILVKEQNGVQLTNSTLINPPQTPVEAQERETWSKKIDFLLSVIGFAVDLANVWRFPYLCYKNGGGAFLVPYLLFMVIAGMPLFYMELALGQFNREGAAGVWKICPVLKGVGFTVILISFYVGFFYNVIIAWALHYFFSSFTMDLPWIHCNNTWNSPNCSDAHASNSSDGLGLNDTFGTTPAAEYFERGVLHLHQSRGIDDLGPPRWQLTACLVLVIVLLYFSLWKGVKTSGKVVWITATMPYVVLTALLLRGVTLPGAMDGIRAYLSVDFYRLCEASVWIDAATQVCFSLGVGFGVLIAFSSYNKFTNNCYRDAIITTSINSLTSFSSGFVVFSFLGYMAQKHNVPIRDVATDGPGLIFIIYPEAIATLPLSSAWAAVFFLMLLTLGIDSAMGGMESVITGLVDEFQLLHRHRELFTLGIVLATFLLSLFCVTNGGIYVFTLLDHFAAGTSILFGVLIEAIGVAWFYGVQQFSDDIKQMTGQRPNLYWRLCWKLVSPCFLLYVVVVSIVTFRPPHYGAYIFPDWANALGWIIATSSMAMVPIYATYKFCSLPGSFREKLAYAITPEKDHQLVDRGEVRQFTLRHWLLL
Monoamine transporters; serotonin & dopamine (Rattus norvegicus), sequence (P31652 whole entry, looked up): as the sequence (P31652 whole entry) above
T1 sequence (P23977 whole entry): as the sequence (P23977 whole entry, looked up) above

Regarding `CCN1CCCC[C@@H]1[C@H](C)c1ccccc1` (relative stereo), the inhibition in assay [1] is 11%; in [6], 8.3%. Moreover, in assay [2], the pKi is 5.12. The Selectivity ratio in assay [3] is greater than 1.3; in [5], greater than 0.66. In addition, the pIC50 in [4] was 5.10.
In the case of `COC(=O)[C@@H](c1ccc(Cl)c(Cl)c1)[C@H]1CCCCN1` (relative stereo), the pKi in assay [7] was 5.59; in assay [2], 6.44. For the same compound, in [3], the Selectivity ratio came to 7.1. Also, the pIC50 in assay [4] was 6.50.
For the compound `C[C@H]1C[C@H](c2ccccc2)[C@H]2CCCCN2C1`, the pKi in assay [8] is 6.16; in assay [7], 6.37; in [2], 6.75. For the same compound, the Selectivity ratio in assay [3] came out at 2.4; in assay [9] it was 0.62; in assay [5], 3.9. The same compound gave a pIC50 in assay [4] of 6.43.
The compound `COC[C@H](c1ccccc1)[C@H]1CCCCN1` (relative stereo) gave an inhibition in assay [1] of 47.8%. Besides, the pKi in assay [2] was 7.05. Further, the Selectivity ratio in assay [3] came to 110. The same compound gave a negative-log IC50 (pIC50) in assay [4] of 6.55.
For the compound `c1ccc([C@H]2CCCN3CCCC[C@H]23)cc1` (relative stereo), the pKi in [8] is 6.86; in assay [7] it was 5.29; in [2], 7.12. The Selectivity ratio in [3] stood at 67; in assay [9], 37; in assay [5], 1.8. Further, the pIC50 in [4] was 6.61.
In the case of `CO[C@@H]1CCN2CCCC[C@@H]2[C@H]1c1ccccc1`, the pKi is 5.69 in assay [8] and 6.24 in assay [2]. Further, the inhibition in assay [1] is 14%; in assay [6], 64%. The Selectivity ratio in assay [3] is greater than 18; in assay [9], greater than 4.9; in assay [5] it was 3.6. The same compound had a pIC50 in assay [4] of 5.73.
With `COC(=O)[C@H](c1ccc(Cl)c(Cl)c1)[C@H]1CCCCN1`, the pKi in assay [7] was 6.18; in assay [2], 8.32. Also, the Selectivity ratio in assay [3] came out at 140. In assay [4], the pIC50 is 8.15.
Take `CC[C@@H]1CCN2CCCC[C@@H]2[C@H]1c1ccccc1`: the negative logarithm of the Ki (pKi) in assay [8] is 6.39; in assay [7], 5.62; in assay [2], 7.56. In assay [1], this compound gave an inhibition of 80%. In addition, the figures for the Selectivity ratio in assay [3], in assay [9] and in assay [5] were 87, 5.8 and 15, respectively.
As to `CC[C@H]1CCN2CCCC[C@@H]2[C@H]1c1ccc(Cl)c(Cl)c1`, the figures for the pKi in [8], in [7] and in [2] were 7.01, 6.70 and 8.39, respectively. In addition, the Selectivity ratio in assay [3] came to 48; in [9], 2; in assay [5] it was 24.
For `CC[C@H]1CCN2CCCC[C@@H]2[C@H]1c1ccccc1`, the pKi in assay [8] is 7.22; in assay [7] it was 5.45; in assay [2], 8.26. In assay [1], this compound came in with an inhibition of 86%. Also, the Selectivity ratio was found to be 640 in [3], 58 in assay [9] and 11 in assay [5].
As to `CC[C@@H]1CCN2CCCC[C@@H]2[C@H]1c1ccc(Cl)c(Cl)c1`, the values for the pKi in assay [8], in assay [7] and in assay [2] were 6.99, 6.54 and 8.46, respectively. Further, the Selectivity ratio is 83 in [3], 2.8 in [9] and 30 in assay [5].
In the case of `Clc1ccc([C@@H]2CCCN3CCCC[C@H]23)cc1Cl` (relative stereo), the pKi was 6.80 in assay [8], 6.99 in assay [7] and 7.46 in assay [2]. Also, the Selectivity ratio in assay [3] amounted to 3; in assay [9] it was 0.64; in assay [5], 4.6. In assay [4], the pIC50 is 7.06.
For the compound `CO[C@H]1CCN2CCCC[C@@H]2[C@H]1c1ccccc1`, the pKi in assay [8] was 7.20; in assay [7], 5.68; in assay [2], 7.97. The inhibition in assay [1] amounted to 73%. In addition, the Selectivity ratio in [3] turned out to be 190; in [9], 32; in assay [5] it was 5.9. The same compound had a pIC50 in assay [4] of 7.21.
Consider `O=C1CCN2CCCC[C@@H]2[C@H]1c1ccccc1` (relative stereo), for which the negative logarithm of the Ki (pKi) was 5.39 in assay [8] and 6.04 in [2]. Besides, the inhibition in assay [1] came out at 5%; in assay [6], 52%. In addition, the Selectivity ratio is greater than 11 in assay [3], greater than 2.5 in assay [9] and 4.4 in [5]. The compound also had a pIC50 in [4] of 4.91.
In [1], `CCN1CCCC[C@@H]1[C@H](CO)c1ccccc1` (relative stereo) yielded an inhibition of 16.2%. In assay [2], the pKi was 5.68. Besides, the Selectivity ratio in assay [3] is greater than 4.8. In addition, the pIC50 in [4] is 4.98.
In assay [1], `OC[C@H](c1ccccc1)[C@H]1CCCCN1` (relative stereo) came in with an inhibition of 31%. The compound also had a pKi in [2] of 6.39. The Selectivity ratio in [3] is greater than 25. This compound showed a pIC50 in assay [4] of 5.82.
Consider `CC[C@@]1(O)CCN2CCCC[C@@H]2[C@H]1c1ccccc1`, for which the pKi was 5.82 in assay [8] and 6.76 in assay [2]. The compound further had an inhibition in [1] of 19%. In addition, the Selectivity ratio in assay [3] is greater than 57; in assay [9] it was greater than 6.6; in [5], 8.69.
`OC[C@H](c1ccc(Cl)c(Cl)c1)[C@H]1CCCCN1` (relative stereo): the pKi in assay [7] was 6.56; in assay [2], 8.41. Further, the inhibition in assay [1] turned out to be 94.6%. Also, in [3], the Selectivity ratio is 71. Besides, the pIC50 in assay [4] was 7.65.
On to `O=C1CC[C@H](c2ccccc2)[C@H]2CCCCN12`, for which the pKi in [7] was 5.45. The Selectivity ratio in [3] is 0.54; in assay [9], less than 0.7; in [5], greater than 0.76. Moreover, in assay [4], the pIC50 was 5.07. Further, in assay [6], the inhibition turned out to be 11%.
As for `COC(=O)[C@H](c1ccccc1Cl)[C@H]1CCCCN1`, in [1], the inhibition came out at 22.2%. Besides, the pKi in assay [2] was 5.76. Besides, the Selectivity ratio in assay [3] is greater than 5.7. For the same compound, the pIC50 in assay [4] was 5.58.
Regarding `O[C@@H]1CCN2CCCC[C@@H]2[C@H]1c1ccc(Cl)c(Cl)c1`, the pKi in assay [8] was 6.44; in [7], 5.69; in assay [2], 7.45. The Selectivity ratio in assay [3] came out at 57; in assay [9], 5.6; in assay [5], 10.
With `O[C@@H]1CCN2CCCC[C@@H]2[C@H]1c1ccccc1`, the inhibition in [1] was 1%; in [6], 23.7%. The pKi in assay [2] is 5.20. The figures for the Selectivity ratio in assay [3] and in assay [5] were greater than 1.6 and greater than 0.8, respectively. The same compound showed a pIC50 in assay [4] of 4.97.
As for `O=C1CCN2CCCC[C@@H]2[C@H]1c1ccc(Cl)c(Cl)c1` (relative stereo), the pKi was 6.55 in assay [8] and 7.85 in [2]. In [1], this compound came in with an inhibition of 54%. Also, the Selectivity ratio in assay [3] was 710; in assay [9], 36; in [5], 20.
In the case of `C[C@@H]1C[C@H](c2ccccc2)[C@H]2CCCCN2C1`, the pKi in [8] is 7.12; in assay [7], 6.61; in [2] it was 6.92. Further, the Selectivity ratio came to 2 in assay [3], 3.2 in assay [9] and 0.64 in [5]. For the same compound, the pIC50 in assay [4] is 6.61.
Take `O[C@H]1CCN2CCCC[C@@H]2[C@H]1c1ccccc1`: the values for the pKi in assay [8] and in [2] were 6.45 and 6.97, respectively. Also, the inhibition in assay [1] turned out to be 12%. Besides, the results for the Selectivity ratio in assay [3], in [9] and in [5] were greater than 93, greater than 28 and 3.3, respectively. This compound also showed a pIC50 in assay [4] of 6.17.
For `O[C@H]1CCN2CCCC[C@@H]2[C@H]1c1ccc(Cl)c(Cl)c1`, the pKi was 7.55 in assay [8], 6.77 in assay [7] and 8.61 in assay [2]. Besides, the Selectivity ratio was found to be 68 in [3], 6 in assay [9] and 11 in [5].
In the case of `c1ccc(C2CCCNC2)cc1` (configuration not stated), the pKi in assay [8] was 6.27; in assay [2], 5.34. Further, in assay [1], the inhibition was found to be 53%. In addition, the values for the Selectivity ratio in assay [3], in [9] and in [5] were 2.2, 19 and 0.12, respectively. The same compound gave a pIC50 in assay [4] of 5.97.
Turning to `Clc1ccc([C@H]2CCCN3CCCC[C@H]23)cc1Cl` (relative stereo), the pKi in [8] was 7.55; in assay [7] it was 6.92; in assay [2], 8.47. Further, the Selectivity ratio in assay [3] was found to be 36; in assay [9] it was 4.3; in [5] it was 8.4. The pIC50 in assay [4] is 7.96.
`COC(=O)[C@H](c1ccccc1)[C@H]1CCCCN1` [DEXMETHYLPHENIDATE HYDROCHLORIDE] showed a pKi in assay [8] of 6.57. For the same compound, the inhibition in assay [1] was found to be 14%.
